Screening results from PubChem.
PLC-beta3 inh = human PLC-beta3 inhibitors, primary screen, biochemical, fluorescence. 1-phosphatidylinositol 4,5-bisphosphate phosphodiesterase beta-3 (Homo sapiens), Q01970. Purified PLC-beta3, fluorogenic substrate. inhibition, % at 12.2 µM. hit rate 0.18% among 370,000; in the data active means inhibition above about 11%
ADAM10 inh = human ADAM10 inhibitors, primary screen, biochemical, QFRET, HTS | Disintegrin and metalloproteinase domain-containing protein 10 (Homo sapiens), O14672 | recombinant ADAM10, EDANS/DABCYL FRET peptide cleavage, 3 h | inhibition, % at 7 µM | hit rate 0.62% among 370,000;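 active means inhibition above a per-campaign cutoff equal to the mean of compounds falling between control-based bounds plus 3 SD, cut at about 20% in these data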
ADAM17 inh = ADAM17 inhibitors, primary screen, biochemical, QFRET | Disintegrin and metalloproteinase domain-containing protein 17 (Homo sapiens), P78536 | recombinant ADAM17, EDANS/DABCYL FRET peptide cleavage | inhibition, % at 6.95 µM | hit rate 0.83% among 370,000 | AID 720648, 2013;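 active means inhibition above the mean of compounds lying between control limits plus 3 SD, set per campaign, cut at about 8.5% in these data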
Target sequence (P78536 215-824 limits assumed): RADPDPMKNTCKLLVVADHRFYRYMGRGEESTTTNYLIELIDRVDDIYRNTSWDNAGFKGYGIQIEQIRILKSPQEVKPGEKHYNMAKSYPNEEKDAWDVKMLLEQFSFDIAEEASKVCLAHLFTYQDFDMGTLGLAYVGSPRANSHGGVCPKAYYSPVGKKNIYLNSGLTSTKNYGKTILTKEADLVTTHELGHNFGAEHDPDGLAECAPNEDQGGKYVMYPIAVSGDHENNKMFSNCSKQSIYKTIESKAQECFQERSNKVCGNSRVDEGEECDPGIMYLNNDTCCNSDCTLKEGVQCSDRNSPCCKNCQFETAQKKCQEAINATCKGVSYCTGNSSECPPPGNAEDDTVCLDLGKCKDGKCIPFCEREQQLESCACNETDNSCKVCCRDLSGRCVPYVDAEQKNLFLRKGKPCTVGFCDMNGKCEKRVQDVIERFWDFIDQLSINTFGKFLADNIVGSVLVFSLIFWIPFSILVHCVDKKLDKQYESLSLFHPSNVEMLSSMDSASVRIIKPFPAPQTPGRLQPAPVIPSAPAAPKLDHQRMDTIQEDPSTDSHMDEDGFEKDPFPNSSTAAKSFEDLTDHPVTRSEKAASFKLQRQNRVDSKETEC
PLC-gamma1 inh = PLC-gamma1 enzyme inhibitors, primary screen, biochemical, fluorescence, purified enzyme; fluorogenic substrate; inhibition, % at 12.2 µM; 1-phosphatidylinositol 4,5-bisphosphate phosphodiesterase gamma-1 (Homo sapiens), P19174; hit rate 0.84% among 370,000; in the data active means inhibition above about 9.5%
TbMetRS inhib = T. brucei MetRS inhibitors, primary screen, biochemical, luminescence; methionyl-tRNA synthetase (Trypanosoma brucei brucei); purified T. brucei MetRS, ATP depletion, Kinase-Glo luminescence; inhibition, % at 11.9 µM; hit rate 0.4% among 360,000; AID 624268, 2012;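 active means inhibition above a per-plate cutoff of the control wells' mean inhibition plus 3 SD, cut at about 5.5% in these data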
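technique = Kinase-Glo luminescence, ATP depletion format | system = purified MetRS (methionyl-tRNA synthetase) enzyme from Trypanosoma brucei | timing = 15 min preincubation, 2 h reaction, all 25 °C | evaluation = percent inhibition versus plate control medians | dosing = single dose, 11.9 µM final nominal, 0.9% final DMSO | also added = substrates ATP, L-methionine and bulk Escherichia coli tRNA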
ADAM10 ctr = ADAM10 inhibitors, counter-screen for ADAM17 exosite inhibitor project, biochemical, FRET, human ADAM10; shares compounds with ADAM17 inh; recombinant ADAM10, EDANS/DABCYL FRET peptide cleavage, 3 h; inhibition, % at 6.95 µM; hit rate 47% among 2,900; AID 743256, 2014;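 active means mean inhibition over the triplicate runs exceeds the activity threshold set in the earlier primary screen, cut at about 20% in these data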
ADAM17 confirm = ADAM17 inhibitors, hit retest, confirmation, biochemical, QFRET peptide cleavage | AID 743257, 2014 | shares compounds with ADAM17 inh | hit rate 65% among 2,900 | recombinant ADAM17, EDANS/DABCYL QFRET peptide cleavage | inhibition, % at 6.95 µM;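 active means mean inhibition across replicates above the hit cutoff set in the primary screen, cut at about 8.5% in these data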
Numbers stand for hits; 0 = inactive; - = not tested or not shown. This is a sample that favours compounds with a hit; in the whole collection about 2.3% have one here.

SMILES | PLC-beta3 inh | ADAM10 inh | ADAM17 inh | PLC-gamma1 inh | TbMetRS inhib | ADAM10 ctr | ADAM17 confirm
CCCCN(Cc1ccccc1)S(=O)(=O)c1cc2c(cc1Br)CC(C)N2C(C)=O (stereo unspecified) | 0 | 0 | 10.8 | 0 | 0 | 0 | 12.2
CCCOc1ccccc1C(=O)N(Cc1cccs1)C1CCS(=O)(=O)C1 (stereo unspecified) | 12.4 | 0 | 10.5 | 0 | 0 | 0 | 0
NC(=O)CSc1ncc(-c2ccc([N+](=O)[O-])cc2)[nH]1 | 0 | 0 | 0 | 0 | 0 | - | -
CC(C)(C)OC(=O)N1CCC[C@H]1C(=O)N/N=C/c1cccc2nccnc12 | 0 | 0 | 0 | 0 | 0 | - | -
CSc1cccc(NC(=O)/C=C/c2ccccc2)c1 | 0 | 0 | 0 | 0 | 0 | - | -
COC(=O)c1ccc(CSc2nc3ccccc3c(=O)n2-c2ccc(OC)c(OC)c2)o1 | 0 | 0 | 0 | 0 | 0 | - | -
COc1nnc(-c2ccc(C(=O)N3C[C@@H]4C[C@H](C3)c3cccc(=O)n3C4)cc2)c2ccccc12 | 0 | 0 | 9.6 | 0 | 0 | 0 | 0
O=C(NCc1ccccc1)C1=C[C@@H](c2ccccc2)C[C@@H](OCc2ccc(CO)cc2)O1 | 0 | 0 | 0 | 0 | 0 | - | -
COc1cc(NC(=O)C/C(C)=N/NC(=O)Cc2ccccc2)c(OC)cc1Cl | 0 | 0 | 10.7 | 0 | 0 | 0 | 11.1
C[C@H](NC(=O)C(c1ccccc1)c1ccccc1)c1ccccc1 | 0 | 0 | 0 | 0 | 0 | - | -
COc1ccc(C2c3c(-c4ccccc4O)n[nH]c3C(=O)N2Cc2ccco2)cc1 (stereo unspecified) | 0 | 0 | 0 | 0 | 0 | - | -
COc1cc(C(=O)NNC(=O)c2ccc3c(c2)OCCO3)cc(OC)c1OC | 0 | 0 | 0 | 0 | 0 | - | -
O=C(O)c1ccc(-n2nnnc2SCc2cccc(Br)c2)cc1 | 0 | 0 | 0 | 0 | 0 | - | -
CCc1ccccc1NC(=O)CSc1nc2n[nH]c(C)c2c(=N)n1-c1ccc(OC)cc1 | 0 | 0 | 11.9 | 0 | 0 | 0 | 9.0
CC1(C)CC(=O)C=C(Nc2ccccc2N)C1 | 0 | 0 | 0 | 0 | 0 | - | -
COc1cccc(CNC(=O)C2CCCN(S(=O)(=O)c3c(C)noc3/C=C/N(C)C)C2)c1 (stereo unspecified) | 0 | 0 | 8.9 | 0 | 0 | 0 | 0
C=CCOC(=O)N[C@@H](c1coc2ccccc2c1=O)[C@@H](C)/C=C/CC(=O)OC | 0 | 0 | 0 | 0 | - | - | -
Oc1ccc(C[C@H]2CNC(=S)N2CC2CCCN2C[C@H](Cc2ccc(O)cc2)N2C[C@H](Cc3ccc(O)cc3)N(CC3CCCCCC3)C2=S)cc1 (stereo partly specified) | 0 | 23 | 9.2 | 0 | 0 | 31 | 18
Cc1ccc(SCC(=O)OCC(=O)NCc2ccco2)cc1 | 0 | 0 | 9.2 | 0 | 0 | 0 | 0
Cc1ccc(S(=O)(=O)NCCC(=O)Nc2ccc(Cl)c(Cl)c2)cc1 | 0 | 0 | 9.2 | 0 | 0 | 25.4 | 14.7
O=C(CN1CCN(c2ccc(O)cc2)CC1)Nc1cc(S(=O)(=O)N2CCCCC2)ccc1Cl | 0 | 0 | 10 | 0 | 0 | 0 | 11
Cc1ccccc1-c1cc2nc(NCc3ccc4occc4c3)n(C)c(=O)c2s1 | 0 | 0 | 0 | 0 | 0 | - | -
C[C@@H]1CN([C@H](C)CO)C(=O)CCCn2cc(nn2)CO[C@H]1CN(C)C(=O)c1ccc2ccn(C)c2c1 | 0 | 0 | 0 | 0 | 0 | - | -
Cc1cc(C)n(CCc2nc(-c3ccc(C(C)(C)C)cc3)cs2)n1 | 0 | 0 | 12 | 0 | 0 | 0 | 11
COc1c(OC(C)=O)ccc(/C=C/c2ccc3cccc(OCc4ccccc4)c3n2)c1[N+](=O)[O-] | 0 | 0 | 9.7 | 0 | 0 | 0 | 9.2
SMILES | PLC-beta3 inh | ADAM10 inh | ADAM17 inh | PLC-gamma1 inh | TbMetRS inhib | ADAM10 ctr | ADAM17 confirm
CC1=C(C(=O)Nc2ccccn2)C(c2ccc(Cl)cc2)NC(=S)N1 (stereo unspecified) | 0 | 0 | 0 | 0 | 0 | - | -
CC(Oc1cccnc1[N+](=O)[O-])C(=O)Nc1ccc(Cl)cn1 (stereo unspecified) | 0 | 0 | 0 | 0 | 0 | - | -
O=C(CSc1nc2ccccc2o1)NN=C/C=C/c1ccccc1 | 0 | 0 | 9.5 | 0 | - | 0 | 15.9
COc1cc(C2c3c(-c4ccccc4O)n[nH]c3C(=O)N2Cc2ccco2)cc(OC)c1OC (stereo unspecified) | 0 | 0 | 0 | 0 | 0 | - | -
CCOC(=O)C1=C(COC(=O)Cc2ccccc2[N+](=O)[O-])NC(=O)NC1C (stereo unspecified) | 0 | 0 | 0 | 0 | 0 | - | -
O=c1[nH]c(-c2ccccc2)nn1-c1ccc(Br)cc1Br | 0 | 0 | 0 | 0 | 0 | - | -
O=C(CCOc1ccccc1)Nc1ccnn1C1CCN(C(=O)CCC(F)(F)F)CC1 | 0 | 0 | 0 | 0 | 0 | - | -
COC(=O)[C@H](CC(C)C)N1Cc2nnn(Cc3ccc(C)cc3)c2-c2cc(F)ccc2S1(=O)=O | 0 | 0 | 10 | 0 | - | 0 | 14
O=C(Nc1cccc(-n2cccn2)c1)C1CCCN(Cc2ccccc2F)C1 (stereo unspecified) | 0 | 0 | 11.4 | 0 | 0 | 0 | 0
Nc1cc(-c2ccc(Cl)cc2)nn1S(=O)(=O)c1cccc2nsnc12 | 0 | 0 | 0 | 0 | 0 | - | -
COC(=O)c1ccc(C=NNC(=O)c2cc(-c3ccc(C)c(C)c3)n[nH]2)cc1 | 0 | 0 | 0 | 0 | - | - | -
O=C(NCc1ccccc1Cl)c1nnc(CS(=O)(=O)c2ccccc2)o1 | 0 | 0 | 10.9 | 0 | 0 | 0 | 0
Cc1ccccc1-c1cnc(C(O)c2ccc(C(C)(C)C)cc2)[nH]1 (stereo unspecified) | 0 | 0 | 0 | 0 | 0 | - | -
COc1cc(C(O)c2nc(-c3ccc(F)cc3OC)cs2)ccc1F (stereo unspecified) | 0 | 0 | 12.3 | 0 | 0 | 26.2 | 14.2
CC(=O)O[C@@H](Cc1ccc(O)cc1)C(=O)CC(C)C | 0 | 0 | 9.2 | 0 | 0 | 0 | 0
Cc1ccc(C(=O)CSc2nnc(-c3ccccc3)n2-c2ccccc2)o1 | 0 | 0 | 0 | 0 | 0 | - | -
Cc1cc(C(=O)COc2cc(F)ccc2[N+](=O)[O-])c(C)n1CC1CCCO1 (stereo unspecified) | 0 | 0 | 0 | 0 | 0 | - | -
COc1ccc(NC(=O)C2CCN(S(=O)(=O)c3c(C)noc3/C=C/N(C)C)CC2)cc1 | 0 | 0 | 10.1 | 0 | 0 | 0 | 11.4
